ABHD4 inh – ABHD4 (mouse) inhibition, primary FP screen. Q8VD66. purified mABHD4, FP-Rh probe fluorescence polarization. inhibition, % at 8.92 µM. 370,000 compounds, 0.54% hits. AID 720543;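 active means inhibition exceeding the mean over every tested compound plus 3 SD, cut at about 30% in these data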
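Assay system: Wild-type mouse ABHD4 protein | Medium: HEPES pH 7.0 buffer, 150 mM NaCl, 0.01% Pluronic F-127 | Incubation: Enzyme–compound pre-incubation 45 min, then probe 60 min, both 25 °C | Technique: Fluorescence polarization with parallel and perpendicular emission, 525/598 nm | Evaluation: % inhibition of FP-Rh probe binding versus controls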
DDE Tn6 FP inh – inhibitors of Tn6 peptide binding to human fibrin DD(E). 370,000 compounds, 0.21% hits. inhibition, % at 8.3 µM. Fibrin DD(E) TRITC-Tn6 fluorescence polarization displacement. AID 720509;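 active means inhibition above a per-campaign cutoff: mean of compounds within control limits plus 3 SD, cut at about 15% in these data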
Tn7 DDE FP – DD(E)-Tn7 binding inhibition, primary FP screen; P02675; FP displacement of FITC-Tn7 peptide from fibrin DD(E); 0% = median of compound wells per plate; inhibition, % at 8.3 µM; 370,000 compounds, 0.13% hits; AID 720508;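 active means inhibition above the mean of compounds falling within the control limits plus 3 SD of them, cut at about 14% in these data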
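Assay system: Human fibrin DD(E) protein | Medium: Tris buffer with calcium and detergent, pH 7.8 | Reagent: 0.1 µM fluorescent Tn7 | Compound dosing: Single point at 8.3 µM | Times: 10 min preincubation, 3 h with tracer, room temperature | Detection: Fluorescence polarization of the labelled Tn7 tracer | Controls: Aha-Tn7 high control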
HTRA1 inh – blocks human HTRA1 serine peptidase; Q92743; recombinant HTRA1, FP-rhodamine activity-based probe, fluorescence polarization; inhibition, % at 5.96 µM; 340,000 compounds, 0.5% hits; AID 504803; in the data active means inhibition above about 36%
Target sequence (Q92743 whole entry, looked up): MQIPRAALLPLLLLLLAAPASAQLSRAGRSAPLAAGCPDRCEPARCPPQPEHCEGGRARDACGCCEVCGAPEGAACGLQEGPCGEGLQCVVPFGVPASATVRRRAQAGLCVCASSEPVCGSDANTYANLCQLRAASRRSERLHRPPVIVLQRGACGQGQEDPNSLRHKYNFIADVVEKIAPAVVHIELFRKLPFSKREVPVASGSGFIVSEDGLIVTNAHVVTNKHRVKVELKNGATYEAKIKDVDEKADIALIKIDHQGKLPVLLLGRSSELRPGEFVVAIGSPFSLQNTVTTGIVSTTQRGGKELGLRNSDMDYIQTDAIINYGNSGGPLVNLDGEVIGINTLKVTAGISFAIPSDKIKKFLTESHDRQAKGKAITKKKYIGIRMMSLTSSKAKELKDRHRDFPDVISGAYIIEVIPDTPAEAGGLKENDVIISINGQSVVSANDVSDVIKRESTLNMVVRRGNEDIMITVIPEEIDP
SIAE primary – blocks human sialic acid acetylesterase | Q9HAT2 | inhibition, % at 9.66 µM | 370,000 compounds, 0.69% hits | SIAE FP-Rh probe binding, fluorescence polarization;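 active means inhibition above a cutoff: mean of compounds within the control limits plus 3 SD of those, cut at about 17% in these data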
TCR-CD3 inh – blocks the human TCR-CD3 interaction | TAMRA-labeled TCR probe fluorescence, biochemical | inhibition, % at 9.4 µM | 360,000 compounds, 0.37% hits | AID 651800; in the data active means inhibition above about 19%;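 further: recombinant mutant TCR 2C K166C tagged with TAMRA read by polarization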
SIAE confirm – human SIAE inhibition, confirmation; shares compounds with SIAE primary; SIAE FP-Rh activity-based probe, fluorescence polarization; inhibition, % at 9.66 µM; 2,300 compounds, 13% hits; AID 1117263;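 active means mean inhibition of the replicates above the hit cutoff set in the primary screen, cut at about 17% in these data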;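 further: inhibitors lower polarization as more probe stays unbound to SIAE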
Of the large screens only hits and unclear results are named; the others gave an inactive call (follow-up assays come after a bar, where shown). This is a sample that favours compounds with a hit; in the whole collection about 1.8% have one here.

CN(C(=O)c1ccc(N2CCOCC2)c([N+](=O)[O-])c1)C1CCCCC1	SIAE primary 17 | SIAE confirm inactive
C/C(=N\NC(=O)CSc1nc2ccccc2o1)c1ccc(O)cc1	none
Cc1ccc(NC(=O)Cn2c(CCC(=O)O)ccc2-c2cccs2)cc1Cl	SIAE primary 126 | SIAE confirm inactive
COc1ccc2c(c1)CCCN2C(=O)C1CCCN(S(=O)(=O)c2ccc(Br)s2)C1 (configuration not stated)	none (no result: HTRA1 inh, TCR-CD3 inh)
CCN1C(=O)[C@H]2[C@@H](c3ccc(C)cc3)N3C(=O)N(c4cccc(Cl)c4)C(=O)[C@@]3(C)[C@H]2C1=O	SIAE primary 23 | SIAE confirm inactive
C/C(=C\C(=O)c1ccccc1)Nc1ccc(Br)c(Cl)c1	SIAE primary 18 | SIAE confirm inactive
O=C(CC(c1ccccc1)c1ccccc1)Nc1ccc(O)cc1	none
c1cc2c(cc1-c1cnc3n1CCC3)OCCO2	SIAE primary 17 | SIAE confirm inactive
CSC1=NC(C)(C)C=C(/C=C/c2ccc(Cl)cc2)N1	SIAE primary 17 | SIAE confirm inactive
COc1ccc(N=Nc2c(N)n[nH]c2N)cc1	SIAE primary 22 | SIAE confirm inactive
CCOC(=O)N1C(=O)C[C@](Sc2ccc(OC)cc2)(C(=O)N2CCN(C(C)=O)CC2)[C@H]1c1ccc(OC)cc1	none (no result: HTRA1 inh, TCR-CD3 inh)
CCCn1c(=O)[nH]c(=O)c2c1nc(-c1ccc(C#N)cc1)n2CCOC	SIAE primary 17 | SIAE confirm inactive
COc1cc(/C=C/C(=O)OCC(=O)N2CCc3ccccc3C2)ccc1O	SIAE primary 21 | SIAE confirm inactive
C=CCN1CCN(Cc2cnc(Cl)s2)CC1	none
CCCc1nnc(SCc2ccc(OC)cc2)n1N	SIAE primary 17.8 | SIAE confirm inactive
CCC(=O)N1CCC(C)(C(=O)Nc2ccc(OC)c(OC)c2)C1 (configuration not stated)	SIAE primary 18.2 (no result: HTRA1 inh) | SIAE confirm inactive
COC(=O)C1CN(Cc2cn(Cc3ccc(F)cc3)nn2)CCS(=O)(=O)N1Cc1ccc(OC)cc1 (configuration not stated)	none (no result: HTRA1 inh, TCR-CD3 inh)
NS(=O)(=O)c1cccc(NC(=O)CC2(CC(=O)O)CCCC2)c1	SIAE primary 36.5 | SIAE confirm inactive
COc1ccc(NC(=O)c2cc3c(-c4ccc(OC)c(OC)c4)nn(C)c3s2)cc1OC	SIAE primary 19 | SIAE confirm inactive
CCN(CC)c1ccc(/C=N/NC(=O)c2cccc(S(=O)(=O)N3CCOCC3)c2)c(O)c1	SIAE primary 20 | SIAE confirm inactive
CSc1ccc(/C=C/C(=O)c2ccc(NC(=O)C(C)C)cc2)cc1	none
C[C@H](O)[C@@H]1C(=O)N2CCc3c([nH]c4c(-c5ccc6c(c5)OCO6)cccc34)[C@@H]2C[C@@H]1N(C)C(=O)c1ccccc1F	none (no result: HTRA1 inh, TCR-CD3 inh)
COC(=O)[C@]12C[C@H](CC(=O)N3CCCCC3)C(=O)N(Cc3cccc4ccccc34)C1=C[C@H](C1CCCC1)O[C@@H]2C	none (no result: HTRA1 inh, TCR-CD3 inh)
O=C(CCl)N1c2ccccc2SCC1c1ccccc1 (configuration not stated)	SIAE primary 19.3 | SIAE confirm inactive
CCn1c(=O)n(CC(=O)N2CCCC2)c(=O)c2ccccc21	none (no result: HTRA1 inh, TCR-CD3 inh)
CN(CCOC(=O)c1cc2ccccc2o1)C1CN(Cc2cn(Cc3ccccc3C(F)(F)F)nn2)S(=O)(=O)C1 (configuration not stated)	none (no result: HTRA1 inh, TCR-CD3 inh)
Cc1ccc(NC(=O)c2ccc(NCC3CCCO3)c([N+](=O)[O-])c2)cc1Cl (configuration not stated)	SIAE primary 72 | SIAE confirm inactive
CCN(C(=S)Nc1cccc(C)c1)c1ccccc1	SIAE primary 23.5 | SIAE confirm inactive
CCN(CC)C(=O)CC[C@@H]1CC[C@]2(CCCN(C(=O)c3ccno3)C2)O1	none (no result: HTRA1 inh, TCR-CD3 inh)
COc1cc(NC(=O)Nc2nc(C(N)CCc3ccccc3)cs2)cc(OC)c1OC (configuration not stated)	SIAE primary 33 (no result: HTRA1 inh) | SIAE confirm 22
CC(=O)Oc1c2occc2cc2ccc(=O)oc12	SIAE primary 20 | SIAE confirm inactive
O=C1CC(c2ccc(F)cc2)C(n2cncn2)C(O)=C1C1NCCc2ccccc21 (configuration not stated)	SIAE primary 26.2 | SIAE confirm inactive
COC(=O)[C@]12C[C@H](CC(=O)NCCc3ccccc3OC)C(=O)N(CCC3=CCCCC3)C1=C[C@H](C(C)C)O[C@@H]2C1CC1	none (no result: HTRA1 inh, TCR-CD3 inh)
CCNC(=S)Nc1cc(C(=O)N2CCCC2)ccc1N1CCCC1	SIAE primary 23 | SIAE confirm inactive
Cc1ccc(NS(=O)(=O)c2ccc3c(c2)C(=O)c2ccccc2C3=O)c(C)c1	SIAE primary 18 | SIAE confirm inactive
O=C(Oc1ccc(/C=N/NC(=O)c2ccccc2F)cc1)c1ccccc1	none
CCCCCC(=O)Nc1ccc(-c2csc(N)n2)cc1	SIAE primary 18 | SIAE confirm inactive
Cc1c[nH]c2cccc(-c3cc4ccccc4o3)c12	none (no result: HTRA1 inh, TCR-CD3 inh)
Cc1cc(NS(=O)(=O)c2ccc(NC(=O)Cc3ccccc3)cc2)no1	none (no result: HTRA1 inh, TCR-CD3 inh)
S=C(NCc1cccc(Cl)c1)OC1CCC12CCC(c1ccccc1)CC2 (configuration not stated)	none (no result: HTRA1 inh, TCR-CD3 inh)
CN(C)c1ccc(N=c2sc3ccccc3n2C)cc1	none
CN(C)c1ccc(/C=[N+](\[O-])C2N(c3ccccc3)C(=S)SC2(C)C)cc1 (configuration not stated)	SIAE primary 25.8 | SIAE confirm inactive
O=C1c2ccccc2C(Nc2ccc3c(c2)OCO3)N1Cc1ccc2c(c1)OCO2 (configuration not stated)	none
C=CC[C@@]1(c2ccccc2)Oc2ccccc2-c2nc3ccccc3nc21	none (no result: HTRA1 inh, TCR-CD3 inh)
Cc1ccc(-c2cc(C(=O)NN=Cc3cccc4ccccc34)[nH]n2)cc1C	none (no result: HTRA1 inh, TCR-CD3 inh)
CC1(C)CC(=O)C2=C(C1)NC1=C(C(=O)c3ccccc31)C2c1ccc(Cl)cc1 (configuration not stated)	SIAE primary 30.0 | SIAE confirm inactive
Cc1cc(N=Cc2c(O)n(-c3cccc(C(F)(F)F)c3)c(=O)c3ccccc23)no1	SIAE primary 21 | SIAE confirm inactive
CCCCNC(=O)NS(=O)(=O)c1ccc(NC(=O)CSc2nnc(-c3cccs3)n2-c2ccc(OC)cc2)cc1	none (no result: HTRA1 inh, TCR-CD3 inh)
CN(CCO)c1cccc2c1S(=O)(=O)N(Cc1cn(Cc3cccc(F)c3)nn1)Cc1ccccc1O2	none (no result: HTRA1 inh, TCR-CD3 inh)
COc1ccc(/C=C2/C(=O)ON=C2C)cc1Cl	SIAE primary 22 | SIAE confirm inactive

Screening results: PubChem, The Scripps Research Institute Molecular Screening Center
